# Legend:
# Format in all cases: functional
# [1] = In vitro antifungal activity against 6 filamentous fungi
# Outline: (§1)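 Agar dilution on Kimmig's agar with 0.5% glycerol, using ATCC strains or clinical isolates. Drug stocks were 800 μg/mL in 50% ethanol, tested as 2-fold dilutions from 80 to 0.03 μg/mL. Inocula were 10⁵ cfu/mL. […] Geometric means took >80 as 160 and ≤0.03 as 0.03.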
# [2] = In vitro for antifungal activity against 10 yeasts; outline: as §1
# Candida albicans [3] = test: In vivo antifungal activity against murine candidosis model after peroral administration with 1 mg/kg at various time intervals. (percent protection for 100% mortality with untreated group); settings: route oral
# Outline: (§2)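 Groups of 10 male mice were infected iv with 0.2 mL of C. albicans at 2 to 8×10^7 cfu/mL. Drug was given orally as a suspension in 1% Tween + 0.2% carboxymethylcellulose at 1, 4 and 24 h post-infection; controls got vehicle only. Survival was scored on days 3, 5, 7 and 9. Read-out was % survival on the day all untreated controls died, or on the day all mice given fluconazole at the same dose died.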
# Candida albicans [4] = test: In vivo antifungal activity against murine candidosis model after peroral administration with 1 mg/kg at various time intervals. (percent protection for 100% mortality with fluconazole-treated group.); settings: route oral; outline: as §2
# Candida albicans [5] = test: In vivo antifungal activity against murine candidosis model after peroral administration with 2.5 mg/kg at various time intervals. (percent protection for 100% mortality with fluconazole-treated group.); settings: route oral; outline: as §2
# Candida albicans [6] = test: In vivo antifungal activity against murine candidosis model after peroral administration with 2.5 mg/kg at various time intervals. (percent protection for 100% mortality with untreated group); settings: route oral; outline: as §2
# Candida albicans [7] = test: In vivo antifungal activity against murine candidosis model after peroral administration with 0.5 mg/kg at various time intervals. (percent protection for 100% mortality with untreated group); settings: route oral; outline: as §2
# Candida albicans [8] = test: In vivo antifungal activity against murine candidosis model after peroral administration with 0.5 mg/kg at various time intervals. (percent protection for 100% mortality with fluconazole-treated group.); settings: route oral; outline: as §2
SMILES,MIC ([1]; read-out: MIC),MIC ([2]; read-out: MIC),Protection (Candida albicans [3]),Protection (Candida albicans [4]),Protection (Candida albicans [5]),Protection (Candida albicans [6]),Protection (Candida albicans [7]),Protection (Candida albicans [8]),MIC [1],MIC [2]
C[C@@H](n1cnc2cc(C(N)=O)ccc2c1=O)[C@](O)(Cn1cncn1)c1ccc(F)cc1F,> 80 µg/mL,25 µg/mL,,,,,,,,
Cc1cccc2ncn([C@H](C)[C@](O)(Cn3cncn3)c3ccc(F)cc3F)c(=O)c12,40 µg/mL,2.6 µg/mL,0%,0%,,,,,,
C[C@@H](NC(=O)c1ccc(Cl)cc1NC=O)[C@](O)(Cn1cncn1)c1ccc(F)cc1F,0.9 µg/mL,0.3 µg/mL,,,0%,0%,,,,
C[C@@H](NC(=O)c1ccc(Cl)cc1N)[C@](O)(Cn1cncn1)c1ccc(F)cc1F,8.9 µg/mL,3.7 µg/mL,,,0%,20%,,,,
C[C@@H](n1cnc2cc(NN)ccc2c1=O)[C@](O)(Cn1cncn1)c1ccc(F)cc1F,> 80 µg/mL,15 µg/mL,,,,,,,,
C[C@@H](n1cnc2cc(C#N)ccc2c1=O)[C@](O)(Cn1cncn1)c1ccc(F)cc1F,3.5 µg/mL,0.8 µg/mL,10%,0%,,,,,,
C[C@@H](n1cnc2cccc(Cl)c2c1=O)[C@](O)(Cn1cncn1)c1ccc(F)cc1F,71 µg/mL,3.1 µg/mL,0%,0%,,,,,,
C[C@@H](n1cnc2cc(Sc3ccccc3)ccc2c1=O)[C@](O)(Cn1cncn1)c1ccc(F)cc1F,2 µg/mL,0.7 µg/mL,,,,,0%,0%,,
C[C@@H](n1cnc2cc(NCc3ccccc3)ccc2c1=O)[C@](O)(Cn1cncn1)c1ccc(F)cc1F,11 µg/mL,1.2 µg/mL,,,,,40%,0%,,
C[C@@H](n1cnc2cc(C(F)(F)F)ccc2c1=O)[C@](O)(Cn1cncn1)c1ccc(F)cc1F,2.2 µg/mL,0.7 µg/mL,,,,,100%,60%,,
C[C@@H](n1cnc2cc(N3CCOCC3)ccc2c1=O)[C@](O)(Cn1cncn1)c1ccc(F)cc1F,35 µg/mL,1.9 µg/mL,,,,,20%,0%,,
Cc1nc2cc(Cl)ccc2c(=O)n1[C@H](C)[C@](O)(Cn1cncn1)c1ccc(F)cc1F,36 µg/mL,6.6 µg/mL,,,,,,,,
C[C@@H](n1cnc2cc(C(=N)NS(N)(=O)=O)ccc2c1=O)[C@](O)(Cn1cncn1)c1ccc(F)cc1F,> 80 µg/mL,40 µg/mL,,,,,0%,0%,,
C[C@@H](N1CNc2cc(Cl)ccc2C1=O)[C@](O)(Cn1cncn1)c1ccc(F)cc1F,2.8 µg/mL,0.8 µg/mL,,,0%,30%,,,,
C[C@@H](n1cnc2ccc(F)cc2c1=O)[C@](O)(Cn1cncn1)c1ccc(F)cc1F,> 80 µg/mL,2.4 µg/mL,0%,0%,,,,,,
C[C@@H](n1cnc2cc(F)c(F)cc2c1=O)[C@](O)(Cn1cncn1)c1ccc(F)cc1F,70 µg/mL,1.7 µg/mL,10%,0%,,,,,,
C[C@@H](n1cnc2cc(N(C)C)c(F)cc2c1=O)[C@](O)(Cn1cncn1)c1ccc(F)cc1F,22 µg/mL,1.4 µg/mL,0%,0%,,,,,,
C[C@@H](n1cnc2cc(-n3cncn3)ccc2c1=O)[C@](O)(Cn1cncn1)c1ccc(F)cc1F,80 µg/mL,6.6 µg/mL,,,,,70%,<50%,,
CCC(CC)n1ncn(-c2ccc(N3CCN(c4ccc5ncn([C@H](C)[C@](O)(Cn6cncn6)c6ccc(F)cc6F)c(=O)c5c4)CC3)cc2)c1=O,28 µg/mL,3.7 µg/mL,,,,,0%,0%,,
C[C@@H](n1cnc2cc(Oc3ccc(Cl)cc3)ccc2c1=O)[C@](O)(Cn1cncn1)c1ccc(F)cc1F,7.1 µg/mL,0.7 µg/mL,,,,,100%,80%,,
C[C@@H](n1cnc2cc(N3CCN(C)CC3)ccc2c1=O)[C@](O)(Cn1cncn1)c1ccc(F)cc1F,> 80 µg/mL,19 µg/mL,,,,,20%,0%,,
C[C@@H](n1cnc2ccc(Br)cc2c1=O)[C@](O)(Cn1cncn1)c1ccc(F)cc1F,45 µg/mL,1.6 µg/mL,100%,0%,,,,,,
C[C@@H](n1cnc2cc(OCC(F)(F)F)ccc2c1=O)[C@](O)(Cn1cncn1)c1ccc(F)cc1F,15 µg/mL,1 µg/mL,,,,,100%,100%,,
C[C@@H](n1cnc2cc(N)c(F)cc2c1=O)[C@](O)(Cn1cncn1)c1ccc(F)cc1F,50 µg/mL,8.7 µg/mL,,,,,,,,

SMILES,MIC ([1]; read-out: MIC),MIC ([2]; read-out: MIC),Protection (Candida albicans [3]),Protection (Candida albicans [4]),Protection (Candida albicans [5]),Protection (Candida albicans [6]),Protection (Candida albicans [7]),Protection (Candida albicans [8]),MIC [1],MIC [2]
C[C@@H](n1cnc2cccc(F)c2c1=O)[C@](O)(Cn1cncn1)c1ccc(F)cc1F,57 µg/mL,4.3 µg/mL,0%,0%,,,,,,
C[C@@H](n1cnc2cc(-n3ncnn3)ccc2c1=O)[C@](O)(Cn1cncn1)c1ccc(F)cc1F,57 µg/mL,1.5 µg/mL,,,,,,,,
C[C@@H](n1cnc2cc(OCC(F)F)ccc2c1=O)[C@](O)(Cn1cncn1)c1ccc(F)cc1F,25 µg/mL,1.4 µg/mL,,,,,100%,0%,,
C[C@@H](n1cnc2cc(OCC(F)(F)C(F)F)ccc2c1=O)[C@](O)(Cn1cncn1)c1ccc(F)cc1F,18 µg/mL,0.4 µg/mL,,,,,100%,100%,,
C[C@@H](n1cnc2ccccc2c1=O)[C@](O)(Cn1cncn1)c1ccc(F)cc1F,8.9 µg/mL,1.2 µg/mL,10%,0%,,,,,,
CSc1ccc2c(=O)n([C@H](C)[C@](O)(Cn3cncn3)c3ccc(F)cc3F)cnc2c1,3.8 µg/mL,0.5 µg/mL,,,,,100%,40%,,
C[C@@H](n1cnc2cc(N3CCN(c4ccc(Cl)cc4)CC3)ccc2c1=O)[C@](O)(Cn1cncn1)c1ccc(F)cc1F,2.8 µg/mL,0.2 µg/mL,,,,,60%,0%,,
C[C@@H](n1cnc2cc(OCCF)ccc2c1=O)[C@](O)(Cn1cncn1)c1ccc(F)cc1F,28 µg/mL,1.4 µg/mL,,,,,0%,0%,,
Cc1cc(Br)c2ncn([C@H](C)[C@](O)(Cn3cncn3)c3ccc(F)cc3F)c(=O)c2c1,> 80 µg/mL,2.1 µg/mL,0%,0%,,,,,,
Cc1cccc2c(=O)n([C@H](C)[C@](O)(Cn3cncn3)c3ccc(F)cc3F)cnc12,80 µg/mL,2.3 µg/mL,10%,0%,,,,,,
Cc1cc(C)c2ncn([C@H](C)[C@](O)(Cn3cncn3)c3ccc(F)cc3F)c(=O)c2c1,> 80 µg/mL,3.8 µg/mL,0%,0%,,,,,,
CC[C@H]([C@H](C)O)n1ncn(-c2ccc(N3CCN(c4ccc5c(=O)n([C@H](C)[C@](O)(Cn6cncn6)c6ccc(F)cc6F)cnc5c4)CC3)cc2)c1=O,> 80 µg/mL,32 µg/mL,,,,,,,,
C[C@@H](n1cnc2c(Cl)cc(Cl)cc2c1=O)[C@](O)(Cn1cncn1)c1ccc(F)cc1F,> 80 µg/mL,1.7 µg/mL,100%,0%,,,,,,
C[C@@H](n1cnc2c(Br)cc(Br)cc2c1=O)[C@](O)(Cn1cncn1)c1ccc(F)cc1F,> 80 µg/mL,2.6 µg/mL,10%,0%,,,,,,
Cc1ccc2ncn([C@H](C)[C@](O)(Cn3cncn3)c3ccc(F)cc3F)c(=O)c2c1,45 µg/mL,1.4 µg/mL,40%,0%,,,,,,
C[C@@H](n1cnc2cc(S(=O)(=O)c3ccccc3)ccc2c1=O)[C@](O)(Cn1cncn1)c1ccc(F)cc1F,8.7 µg/mL,1.2 µg/mL,,,,,0%,0%,,
C[C@@H](n1cnc2ccc(Cl)cc2c1=O)[C@](O)(Cn1cncn1)c1ccc(F)cc1F,50 µg/mL,1 µg/mL,40%,0%,,,,,,
C[C@@H](n1cnc2cc3ccccc3cc2c1=O)[C@](O)(Cn1cncn1)c1ccc(F)cc1F,45 µg/mL,0.4 µg/mL,30%,0%,,,,,,
C[C@@H](n1cnc2cc(N3CCN(c4ccc([N+](=O)[O-])cc4)CC3)ccc2c1=O)[C@](O)(Cn1cncn1)c1ccc(F)cc1F,> 80 µg/mL,7.9 µg/mL,,,,,,,,
C[C@@H](n1cnc2cc(N3CCOC3=O)ccc2c1=O)[C@](O)(Cn1cncn1)c1ccc(F)cc1F,80 µg/mL,8.7 µg/mL,,,,,,,,
C[C@@H](n1cnc2cc(S(C)(=O)=O)ccc2c1=O)[C@](O)(Cn1cncn1)c1ccc(F)cc1F,> 80 µg/mL,11 µg/mL,,,,,100%,80%,,
C[C@@H](n1cnc2cc(NC(=O)C(F)(F)F)c(F)cc2c1=O)[C@](O)(Cn1cncn1)c1ccc(F)cc1F,80 µg/mL,8.1 µg/mL,,,,,,,,
C[C@@H](n1cnc2cc(Cl)ccc2c1=O)[C@](O)(Cn1cncn1)c1ccc(F)cc1F (stereo in doubt; 75) [ALBACONAZOLE],,,,,,,,,33 µg/mL,1 µg/mL

# Source: ChEMBL document CHEMBL1131232, “New azole antifungals. 3. Synthesis and antifungal activity of 3-substituted-4(3H)-quinazolinones” (J Med Chem, 1998)
